Experiment [1] relates to Rattus norvegicus. In words: Anti-inflammatory activity against reverse passive […] reaction-synovitis in rat at 50 mg/kg oral dose. Format: functional. The method in brief: (§1)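 Lewis rats dosed orally with drug or placebo 1 h before iv bovine serum albumin in saline, then 0.54 mg rabbit anti-BSA antibody intraarticular in one knee, saline in the other, under light anesthesia. Second oral dose at 3 h; the dose used is the total given before and after induction.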

The test system of experiment [2] is Rattus norvegicus. In words: Prophylactic anti-inflammatory activity in adjuvant arthritic rat at 27 mg/kg in noninjected 2 degree paw. Format: functional. The method, boiled down:
(§2)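 Heat-killed Mycobacterium tuberculosis ground and homogenized in paraffin oil (6 mg/mL); 0.1 mL injected into left hind paw. Drug dosed 1 h before challenge, then daily for 21 consecutive days; controls received methylcellulose. Both hind paw volumes measured by plethysmograph immediately and on day 21; % inhibition of Δ paw volume.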

Experiment [3] can be described thus: Therapeutic oral administration in adjuvant arthritic rat model at 25 mg/kg in noninjected 2 degree paw. Format: ADME, organism-based. Also noted: dose 25 mg/kg, route oral. The method, boiled down:
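Adjuvant arthritis (heat-killed M. tuberculosis in paraffin oil, 6 mg/mL, 0.1 mL into left hind paw) left to develop 7 days before first oral dose; treatment continued 35 days. Controls given methylcellulose; hind paw volumes measured by plethysmograph as Δ paw volume; % inhibition.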

For the next experiment, the target named is T1, Cyclooxygenase (Rattus norvegicus, UniProt P35355+Q63921).
T1 sequence (P35355 whole entry): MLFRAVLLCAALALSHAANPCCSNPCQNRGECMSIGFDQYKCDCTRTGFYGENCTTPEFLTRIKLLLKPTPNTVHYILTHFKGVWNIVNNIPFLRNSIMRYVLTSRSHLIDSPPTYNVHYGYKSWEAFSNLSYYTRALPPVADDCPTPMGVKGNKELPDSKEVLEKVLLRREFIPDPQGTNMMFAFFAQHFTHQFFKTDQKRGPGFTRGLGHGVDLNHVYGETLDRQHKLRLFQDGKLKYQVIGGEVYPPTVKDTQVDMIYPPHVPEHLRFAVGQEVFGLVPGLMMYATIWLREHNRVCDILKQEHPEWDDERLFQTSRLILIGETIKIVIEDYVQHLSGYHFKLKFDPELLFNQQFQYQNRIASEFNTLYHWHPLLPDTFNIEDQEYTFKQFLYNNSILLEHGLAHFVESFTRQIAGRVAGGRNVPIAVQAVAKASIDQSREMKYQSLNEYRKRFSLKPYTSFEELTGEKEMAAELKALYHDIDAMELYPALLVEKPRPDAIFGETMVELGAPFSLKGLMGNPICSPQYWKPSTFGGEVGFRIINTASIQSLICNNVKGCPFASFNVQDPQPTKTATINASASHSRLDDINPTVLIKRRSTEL
T1 sequence (Q63921 whole entry): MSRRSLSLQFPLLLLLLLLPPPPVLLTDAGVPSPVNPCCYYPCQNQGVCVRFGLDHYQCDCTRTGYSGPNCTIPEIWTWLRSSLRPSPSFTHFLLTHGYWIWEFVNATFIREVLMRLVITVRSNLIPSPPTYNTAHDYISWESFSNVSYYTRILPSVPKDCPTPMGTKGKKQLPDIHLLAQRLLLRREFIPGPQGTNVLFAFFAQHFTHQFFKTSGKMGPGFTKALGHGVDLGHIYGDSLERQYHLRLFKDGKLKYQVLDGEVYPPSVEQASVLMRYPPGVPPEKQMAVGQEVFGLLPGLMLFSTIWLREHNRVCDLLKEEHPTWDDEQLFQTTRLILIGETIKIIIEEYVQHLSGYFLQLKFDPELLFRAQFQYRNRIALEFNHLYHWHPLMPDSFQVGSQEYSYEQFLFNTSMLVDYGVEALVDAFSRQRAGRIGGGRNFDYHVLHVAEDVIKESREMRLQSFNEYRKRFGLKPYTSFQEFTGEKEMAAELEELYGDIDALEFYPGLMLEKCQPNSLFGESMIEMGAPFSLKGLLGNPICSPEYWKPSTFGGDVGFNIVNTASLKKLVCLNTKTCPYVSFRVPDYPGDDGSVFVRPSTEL
In words: Inhibitory activity against Prostaglandin G/H synthase in an in vitro rat neutrophil assay. Format: protein assay.

The nature of experiment [4]: Inhibition of guinea pig Phosphodiesterase. More on the design: species or system Cavia porcellus.
Experiment [5] relates to Rattus norvegicus. In words: Prophylactic anti-inflammatory activity in adjuvant arthritic rat at 3 mg/kg in noninjected 1 degree paw. Format: functional. The method, boiled down: as §2
Experiment [6] has as its system Rattus norvegicus. In words: Prophylactic oral administration in adjuvant arthritic rat model at 27 mg/kg in noninjected 2 degree paw. Format: functional. The method, boiled down: as §2
Experiment [7] deals with Rattus norvegicus. In words: Prophylactic anti-inflammatory activity in adjuvant arthritic rat at 3 mg/kg in noninjected 2 degree paw. Format: functional. The method, boiled down:
as §2

Experiment [8] has as its system Rattus norvegicus. In words: Prophylactic anti-inflammatory activity in adjuvant arthritic rat at 9 mg/kg in noninjected 1 degree paw. Format: functional. The method, boiled down:
as §2

Experiment [9] has as its system Rattus norvegicus. Put plainly: Prophylactic anti-inflammatory activity in adjuvant arthritic rat at 27 mg/kg in noninjected 1 degree paw. Format: functional. The method, boiled down:
as §2

The subject of experiment [10] is Rattus norvegicus. In words: Anti-inflammatory activity against reverse passive […] reaction-synovitis in rat at 100 mg/kg oral dose. Format: functional. The method in brief: as §1
The test system of experiment [11] is Rattus norvegicus. In words: Prophylactic anti-inflammatory activity in adjuvant arthritic rat at 9 mg/kg in noninjected 2 degree paw. Format: functional. The method, boiled down: as §2

“And” between values parts separate entries of the source, which are not always exact repeats. Equal values may be shown once.

For `CN1CN(C)c2nc3n(Cc4ccccc4)c(O)cc(=O)n3c2C1=O`, in the experiment on Rattus norvegicus [1], testing at 50 mg/kg gave an inhibition in vivo of 0%.

`CC(C)=CCc1c(O)n(Cc2ccccc2)c2nc3c(n2c1=O)C(=O)N(C)CN3C`: the inhibition in vivo (as a rule, the relative decrease from the control value, in per cent) at 27 mg/kg with Rattus norvegicus [2] is 92%; with Rattus norvegicus [9], 54%. The ED50 (usually the dose that gives a 50% effect, or the effect in half of the subjects) in experiment [3] was 15 mg/kg; in the experiment on Rattus norvegicus [6], 6.02 mg/kg. Also, the IC50 (in general, the point on the concentration scale where inhibition reaches its midpoint) against Cyclooxygenase was 6 µM; in [4] it was 37 µM and 200 µM. The inhibition in vivo at 3 mg/kg was 17% with Rattus norvegicus [5] and 47% in the experiment on Rattus norvegicus [7]. Besides, the inhibition in vivo at 9 mg/kg came to 33% in the experiment with Rattus norvegicus [8] and 65% in the experiment with Rattus norvegicus [11]. The molecule further had an inhibition in vivo at 100 mg/kg in the experiment with Rattus norvegicus [10] of 20%.

(Values after ChEMBL document CHEMBL1124662, “Antiinflammatory activity of a series of substituted 2,3-dihydro-6-hydroxypyrimido[2,1-f]purine-4,8(1H,9H)-diones” (J Med Chem, 1989).)
